# Screens (PubChem)
# Rows were chosen to be rich in hits. Some 3.4% of all compounds tested hit in one or more screens of this group.
# MC4R barr agon: activates human MC4R beta-arrestin recruitment. activation, % at 8.9 µM. U2OS MC4R beta-arrestin complementation, luminescence; percent of melanotan II response, DMSO zero. hit rate 0.98% among 360,000. P32245;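 active = activation above a per-plate cutoff, the mean activation of sample wells on that plate plus 3 SD, cut at about 8% in these data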
# Target sequence (P32245 whole entry, looked up): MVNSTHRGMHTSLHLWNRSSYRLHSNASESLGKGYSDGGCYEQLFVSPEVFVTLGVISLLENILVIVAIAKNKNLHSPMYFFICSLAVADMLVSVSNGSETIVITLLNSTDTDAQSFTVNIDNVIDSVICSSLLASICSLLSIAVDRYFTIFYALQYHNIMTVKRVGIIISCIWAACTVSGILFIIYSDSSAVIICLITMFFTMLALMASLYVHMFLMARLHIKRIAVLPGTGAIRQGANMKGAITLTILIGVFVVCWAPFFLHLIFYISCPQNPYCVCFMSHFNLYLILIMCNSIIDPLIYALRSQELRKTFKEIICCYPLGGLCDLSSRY
# TMEM16A inh: mouse TMEM16A channel inhibition, primary screen; HEK293 TMEM16A/YFP iodide influx fluorescence, ionomycin; normalized B-score (activity score, 25-100; higher = stronger inhibition) at 10 µM; Q8BHY3; hit rate 1.2% among 310,000;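 active = ratio plate-corrected score three or more library SD toward inhibition, starting fluorescence score within five deviations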;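 also: score derived from kinetic fluorescence span divided by baseline fluorescence per well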
# MIN6 prolif-1: inducers of beta-cell replication in MIN6 cells. proliferation, % at 10 µM. AID 2380. MIN6 cells proliferation, ATPlite luminescence, 48 h; cells starved in 0.2% serum; 100% = growth in 10% serum. hit rate 0.29% among 330,000;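 active = compounds whose signal lies at least 3.5 SD above the mean of all wells on their plate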;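 also: 0% = DMSO-treated cells in low-serum medium and 100% = 10% serum control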
# MC4R antagonist: antagonists of human melanocortin 4 receptor (MC4R); inhibition, % at 6.5 µM; MC4R-expressing cells, MTII-stimulated cAMP, LANCE TR-FRET; hit rate 0.48% among 360,000;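 active = inhibition above its plate's cutoff, the mean of tested wells on that plate plus 3 SD, cut at about 29% in these data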;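 also: 0% = Melanotan II alone and 100% = Melanotan II plus saturating MCL0020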
#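 Assay system: human MC4R-expressing U2OS cells; reagent: Melanotan II stimulation of cells; dosing: 6.5 µM single dose; timing: compound 30 min, challenge 1 h, detection 1 h; signal: TR-FRET cAMP assay; replicates: one well per compound, no replicates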
# ANO1 activ: activates or potentiates the mouse TMEM16A chloride channel. Q8BHY3. HEK293 TMEM16A/YFP-H148Q/I152L, iodide quench fluorescence; active compounds read low. B-score at 10 µM. hit rate 0.3% among 340,000;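 active = fluorescence-ratio B-score plate-corrected deviation score at least 3 library SD below zero, with starting fluorescence score within 5 deviations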;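 also: channel opened by trigger with iodide after compound preincubation; score built on the fluorescence ratio of max minus min over baseline; more negative score means more quench and so TMEM16A activation or potentiation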
# HTR2A ag: agonists of mouse serotonin 5-HT2A receptor (HTR2A). CHO-K1 mHTR2A beta-arrestin complementation, luminescence; percent of 30 µM serotonin response. P35363. hit rate 0.66% among 360,000. activation, % at 7.6 µM;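 active = activation above a run cutoff, the mean activation of all tested compounds plus 3 SD, cut at about 14% in these data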;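 also: 0% = plate median of compound wells and 100% = 30 µM serotonin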
# MIN6 prolif-2: confirmation of inducers of beta-cell replication in MIN6 cells. shares compounds with MIN6 prolif-1. MIN6 beta-cell proliferation, ATPlite luminescence, 48 h; cells kept in 0.2% serum; scaled between 0.2% and 10% serum. proliferation increase, % at 50 µM. 920 tested, under 10 active. AID 463095;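 active = proliferation increase above 40% at any of the four tested concentrations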
# The depositor's hits bear a star; i = inactive; · = no result given; ! = a repeat was not active.
SMILES,MC4R barr agon,TMEM16A inh,MIN6 prolif-1,MC4R antagonist,ANO1 activ,HTR2A ag,MIN6 prolif-2
CC(C)[C@H](NS(=O)(=O)c1ccccc1)C(=O)OCC(=O)Nc1ccc2c(c1)OCO2,-2,i,4.6*,20,i,-3,0
COc1cc(-c2noc(C)c2C#CC2(O)CCCCC2)cc(OC)c1OC,2,i,12*,7,i,2,-6
COc1ccc(/C=N/Nc2ccc([N+](=O)[O-])cc2)cc1O,-1,i,2,1,i,-7,·
O=C(COC(=O)c1ccc2[nH]c3c(c2c1)CCCC3)Nc1ccccc1Cl,4,i,9.6*,12,i,2,-1
CCc1cccc(CC)c1N(COC)C(=O)Cn1nnc2ccccc21,-1,i,9.7*,-2,i,-7,-3
COc1cccc(CCNC(=O)CCc2nnc(Cc3cc(OC)ccc3OC)o2)c1,-2,i,-1,14,i,10,·
COc1ccc(NC(=O)CSc2ccccc2)cc1S(=O)(=O)N1CCCCC1,-3,i,4.7*,7,i,-6,-6
Cc1ccc(/C=N/NC(=O)CSc2nc3ccccc3s2)o1,-1,i,0.0*,3,i,1,2
COc1ccc(OC(=O)COc2cc(C)ccc2C)cc1,0,i,6.1*,-2,i,4,-1
COc1ccc2[nH]c3c(c2c1)CC(C)NC3=O (stereo unspecified),-1,i,7.3*,3,i,8,4
CC(=O)c1cccc(NC(=O)CSc2nc(C3CC3)nc3ccccc23)c1,2,i,0.0*,4,i,4,-4
CCOC(=O)C1CCN(c2cc3c(cc2NC(=O)c2ccccc2Cl)n(C)c(=O)n3C)CC1,-1,i,15*,4,i,3,-6
O=C(O)c1cc(N/N=C/c2ccc(N3CCOCC3)s2)ccc1Cl,-3,i,0,-12,i,8,·
CCCCOC(=O)CSc1nc2c(c(=O)[nH]c(=O)n2C)n1C/C=C(\C)Cl,0,i,5.4*,7,i,6,-4
O=C(OCc1cn([C@H]2C[C@H](c3ccc(Cl)cc3)N(C(=O)c3cccs3)C[C@@H]2O)nn1)c1ccccc1,-1,·,·,-2,·,-3,·
CCOC(=O)Cc1cc(=O)n2[nH]c(C)c(-c3ccccc3)c2n1,-1,i,6.1*,7,i,-4,-3
O=C(Nc1ccc(-c2ccco2)cc1)C1CCCN(Cc2ccc(CO)o2)C1 (stereo unspecified),-2,i,11*,7,i,-15,-6
CCOC(=O)c1c(C)[nH]c(C(=O)N(C)CC(=O)Nc2ccc(OC)cc2)c1C,-1,·,0,-2,i,11,·
CC(C)[C@H](NS(=O)(=O)c1ccccc1)C(=O)OCC(=O)Nc1cccc(S(N)(=O)=O)c1,-1,·,1,20,i,0,·
CCCCNC(=O)C(NC(=O)c1cccs1)C(=O)c1ccccc1 (stereo unspecified),·,·,·,·,·,1,·
O=C(O)COc1ccccc1/C=N/NC(=O)CSc1nnc(SCc2ccccc2)s1,1,i,-3,12,i,5,·
COc1ccc(N2C(=NC(=O)C3CC3)SC3CS(=O)(=O)CC32)cc1Cl (stereo unspecified),-2,i,11*,5,i,0,0
COC(=O)C1CCN(S(=O)(=O)CCNC(=O)c2ccc(F)cc2)CC1,-5,i,-5,15,i,2,·
COc1ccc(-n2c(C)c(C(C)=O)c3cc(OC(C)=O)ccc32)cc1,-1,i,5.3*,4,i,2,-5
Cc1ccccc1-n1c(=O)cc(N2CCCCCC2)[nH]c1=O,-2,i,-1,15,i,1,·
SMILES,MC4R barr agon,TMEM16A inh,MIN6 prolif-1,MC4R antagonist,ANO1 activ,HTR2A ag,MIN6 prolif-2
CC1Oc2ccccc2N(CC(=O)N(Cc2ccccc2)Cc2ccccn2)C1=O (stereo unspecified),-2,i,10*,-1,i,-1,-1
OCC[C@@H]1C[C@H](O)[C@@H](O)[C@]2(OCCc3cc(Cl)ccc32)O1,·,·,·,·,·,1,·
Cc1cc(=O)n(Cc2ccccc2)c2c(C)cccc12,-1,i,-2,2,i,0,·
CCOc1ncccc1C(=O)Nc1cccc(S(=O)(=O)NC2=NCCC2)c1,0,·,12*,3,i,-5,0
COCCn1c(SCCCc2ccccc2)nc2c1c(=O)[nH]c(=O)n2C,0,i,5.5*,-11,i,-1,-5
Cc1c(CC(=O)NCC(=O)NCC(=O)N[C@@H](Cc2ccccc2)C(=O)O)c(=O)oc2c(C)c(O)ccc12,-1,·,·,12,·,6,·
CC(OC(=O)CN1C(=O)c2ccccc2C1=O)C(=O)N(C)c1ccccc1 (stereo unspecified),-2,i,2,2,i,7,·
COc1ccc(OC)c(NC(=O)Nc2nc(C(N)c3ccccc3Cl)cs2)c1 (stereo unspecified),-1,·,·,16,·,-3,·
O=C1NC[C@H](CCCCN2C[C@H](Cc3ccccc3)N(CCC3CCCCC3)C(=O)C2=O)N(CCC2CCCCC2)C1=O,·,·,·,·,·,-1,·
COc1ccc(S(=O)(=O)N2CCN(C(=O)CCCN3C(=O)NC4(CCCC4)C3=O)CC2)cc1,1,·,-1,16,i,-1,·
O=S(=O)(c1ccc(Oc2ccc(F)c(Cl)c2)nc1)N1CCOCC1,1,i,13*,10,i,4,-2
Cc1ccsc1/C=N/NC(=O)CNC(=O)c1cccc([N+](=O)[O-])c1C,-3,i,8.1*,1,i,-2,-2
CC1(C)CC2CC(C)(CN2S(=O)(=O)c2cccc(C(N)=O)c2)C1 (stereo unspecified),-3,·,-2,6,i,-9,·
Cc1oc(-c2ccccc2)cc1C(=O)NCc1ccncc1,3,i,-3,-5,i,-2,·
Cc1ccc(-n2c(C)cc(/C=N/NC(N)=S)c2C)cc1,-2,i,0,4,i,4,·
CCCC(=O)N(CCN(C(=O)CCC)c1ccccc1)c1ccccc1,-2,i,8.8*,6,i,-1,-3
COC(=O)C1=C(C)NC(C)=C([N+](=O)[O-])C1c1ccccc1C(F)(F)F (stereo unspecified),0,i,14*!,2,i,-5,-6
